Results on eight compounds are retold here after ChEMBL document CHEMBL2086278, “Synthesis and biological evaluation of ester prodrugs of Benzafibrate as orally active hypolipidemic agents” (Eur J Med Chem, 2012).

The test system of series [1] is Mus musculus. The series is described as follows: Hypolipidemic activity in Swiss albino mouse assessed as reduction in plasma triglyceride level at 50 mg/kg, po for 8 days measured on day 9 by spectrophotometry relative to control. Format: functional. Further details: scale not given: the % may be the effect or the level left. The gist of the method: (§1)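 Male Swiss albino mice, 21–30 g, chow fed, acclimatised 1 week; n = 10/group. Oral gavage 50 mg/kg/day for 8 days, suspended in Tween-80 5 µL/mL in 0.5% CMC (10 mL/kg); vehicle controls. Fasted 12 h; day 9 blood taken 1 h post-dose under mild ether. Plasma (4000 rpm, 10 min) TG/TC by spectrophotometric kit; % fall vs control; mean ± SE, ANOVA with Dunnett's.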

Series [2] concerns Mus musculus. The series is described as follows: Hypolipidemic activity in Swiss albino mouse assessed as reduction in plasma total cholesterol level at 50 mg/kg, po for 8 days measured on day 9 by spectrophotometry relative to control. Further details: scale not given: the % may be the effect or the level left. The class given is functional. The gist of the method:
as §1

Series [3] is described as follows: Aqueous stability of the compound in 0.2 M hydrochloric acid buffer solution at pH 1 at 40 degC after 4 hrs by HPLC analysis. Format: physicochemical. To be noted: pH 1, 4 h. An outline of the steps: (§2)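 10 mg test compound in 10 mL buffer shaken at 400 rpm, 40 °C, 4 h. Buffers: 0.2 M HCl pH 1.0, 0.1 M citric acid pH 3.0, 0.1 M phosphate pH 5.2, 0.2 M phosphate pH 7.4, 0.1 M boric acid pH 9.0. Filtered 0.20 µm; filtrate analysed by HPLC at 254 nm (C-8 column, gradient) for bezafibrate formed / % hydrolysed.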

The nature of series [4]: Prodrug conversion in 0.1 M boric acid buffer solution assessed as benzofibrate formation at pH 9.0 at 40 degC after 4 hrs by HPLC analysis. To be noted: pH 9, 4 h.
Series [5] is described as follows: Aqueous stability of the compound in 0.1 M citric acid buffer at pH 3 at 40 degC after 4 hrs by HPLC analysis. Format: physicochemical. To be noted: pH 3, 4 h. The gist of the method: as §2
Series [6] can be described thus: Prodrug conversion in 0.1 M phosphate buffer solution assessed as benzofibrate formation at pH 5.2 at 40 degC after 4 hrs by HPLC analysis. Format: physicochemical. To be noted: pH 5.2, 4 h. The gist of the method: as §2
A short description of series [7]: Octanol-phosphate buffer partition coefficient, log P of the compound at pH 7.4 by HPLC analysis. Format: physicochemical. The gist of the method: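 1-Octanol and 0.2 M phosphate buffer pH 7.4, mutually pre-saturated 24 h. Compound shaken between 5 mL of each phase for 60 min at 400 rpm, 25 °C, then centrifuged at 3500 rpm for 5 min. Each phase quantified by HPLC at 254 nm. log P = log of octanol/un-ionized aqueous concentration ratio, mean of triplicate.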

A short description of series [8]: Prodrug conversion in 0.2 M phosphate buffer solution assessed as benzofibrate formation at pH 7.4 at 40 degC after 4 hrs by HPLC analysis. To be noted: pH 7.4, 4 h.
Series [9] relates to Mus musculus. The series is described as follows: Hypolipidemic activity in Swiss albino mouse assessed as reduction in plasma triglyceride level at 100 mg/kg, po for 8 days measured on day 9 by spectrophotometry relative to control. The class given is functional. Further details: scale not given: the % may be the effect or the level left. The gist of the method:
(§3)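 Dose-response in male Swiss albino mice (21–30 g, chow fed): oral dosing at 10, 30 or 100 mg/kg/day, vehicle Tween-80 in 0.5% CMC. Plasma triglyceride and total cholesterol measured spectrophotometrically with a commercial kit; % fall relative to untreated control.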

For series [10], the system named is Mus musculus. Put plainly: Hypolipidemic activity in Swiss albino mouse assessed as reduction in plasma total cholesterol level at 10 mg/kg, po for 8 days measured on day 9 by spectrophotometry relative to control. The class given is functional. Further details: scale not given: the % may be the effect or the level left. The gist of the method: as §3
The test system of series [11] is Mus musculus. Put plainly: Hypolipidemic activity in Swiss albino mouse assessed as reduction in plasma total cholesterol level at 30 mg/kg, po for 8 days measured on day 9 by spectrophotometry relative to control. The class given is functional. Further details: scale not given: the % may be the effect or the level left. The gist of the method: as §3
The subject of series [12] is Mus musculus. Put plainly: Hypolipidemic activity in Swiss albino mouse assessed as reduction in plasma triglyceride level at 10 mg/kg, po for 8 days measured on day 9 by spectrophotometry relative to control. The class given is functional. Further details: scale not given: the % may be the effect or the level left. The gist of the method: as §3
For series [13], the system named is Mus musculus. The series is described as follows: Hypolipidemic activity in Swiss albino mouse assessed as reduction in plasma triglyceride level at 30 mg/kg, po for 8 days measured on day 9 by spectrophotometry relative to control. Format: functional. Set-up: scale not given: the % may be the effect or the level left. The gist of the method: as §3
The subject of series [14] is Mus musculus. Put plainly: Hypolipidemic activity in Swiss albino mouse assessed as reduction in plasma total cholesterol level at 100 mg/kg, po for 8 days measured on day 9 by spectrophotometry relative to control. The class given is functional. Set-up: scale not given: the % may be the effect or the level left. An outline of the steps:
as §3

One may read the logD as the decadic logarithm of the distribution of all forms, ionised or not, between an organic phase and buffer at a given pH. `CC(=O)OCCOC(=O)C(C)(C)Oc1ccc(CCNC(=O)c2ccc(Cl)cc2)cc1`: the Activity in the series on Mus musculus [1] turned out to be 9.6%; with Mus musculus [2] it was 2.4%. The Stability entry in series [3] and in [5] was “Stable” in each case. Further, the Drug metabolism was 2.5 µg/mL in [4], 0.7 µg/mL in [6] and 1.8 µg/mL in series [8]. Further, the logD in series [7] worked out at 3.8.

Take `CC(C)(Oc1ccc(CCNC(=O)c2ccc(Cl)cc2)cc1)C(=O)O` [BEZAFIBRATE]: the results for the Activity in the series with Mus musculus [1] and with Mus musculus [2] were 11.4% and 10.4%, respectively. The logD in series [7] is 1.5.

For `CC(C)OC(=O)OCOC(=O)C(C)(C)Oc1ccc(CCNC(=O)c2ccc(Cl)cc2)cc1`, the Activity with Mus musculus [1] and with Mus musculus [2] was 3% each time.

Take `CC(C)OC(=O)OC(C)OC(=O)C(C)(C)Oc1ccc(CCNC(=O)c2ccc(Cl)cc2)cc1` (stereo not drawn): the results for the Activity in the series on Mus musculus [1] and in the series on Mus musculus [2] were 3.9% and -5.6%, respectively.

As for `CC(=O)OC(C)OC(=O)C(C)(C)Oc1ccc(CCNC(=O)c2ccc(Cl)cc2)cc1` (stereo not drawn), the Activity with Mus musculus [1] came out at 17.2%; in the series with Mus musculus [2], 4.3%. Moreover, the Stability result in series [3] and in series [5] was “Stable” in each case. The Drug metabolism stood at 6.6 µg/mL in series [4], 0.2 µg/mL in series [6] and 0.9 µg/mL in series [8]. The same compound yielded a logD in [7] of 4.5.

Turning to `CC(C)(Oc1ccc(CCNC(=O)c2ccc(Cl)cc2)cc1)C(=O)OCCN1CCOCC1`, the Activity came out at 11.8% with Mus musculus [1] and 3% in the series on Mus musculus [2]. Besides, the Stability result in series [3] and in [5] was “Stable” throughout. The values for the Drug metabolism in [4], in series [6] and in series [8] were 8.8 µg/mL, 6.3 µg/mL and 6.2 µg/mL, respectively. In series [7], the logD is 5.1.

Turning to `Cc1oc(=O)oc1COC(=O)C(C)(C)Oc1ccc(CCNC(=O)c2ccc(Cl)cc2)cc1`, the Activity in the series with Mus musculus [1] is 30.2%; in the series with Mus musculus [2], 13%; in the series on Mus musculus [9], 22.3%; in the series with Mus musculus [10], 4.9%; in the series with Mus musculus [11], 2%; in the series on Mus musculus [12], 3.51%. Moreover, the Activity with Mus musculus [13] was determined as 27.1%; with Mus musculus [14] it was 4%. The Stability result in series [3] and in series [5] was “Stable” throughout. The Drug metabolism was determined as 2.6 µg/mL in [4], 0.2 µg/mL in [6] and 0.5 µg/mL in series [8]. The compound further yielded a logD in [7] of 3.1.

With `CC(C)(C)C(=O)OCOC(=O)C(C)(C)Oc1ccc(CCNC(=O)c2ccc(Cl)cc2)cc1`, the values for the Activity in the series with Mus musculus [1] and in the series with Mus musculus [2] were 18.8% and 3.4%, respectively. Further, the Stability entry in series [3] and in series [5] was “Stable” throughout. For the same compound, the Drug metabolism came to 0.8 µg/mL in series [4], 1.7 µg/mL in series [6] and 2.2 µg/mL in series [8]. The compound also gave a logD in series [7] of 5.1.
